Columns and labels:
Macaca mulatta = organism: Macaca mulatta; experiment: Binding affinity to rhesus monkey DAT
How it was run: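 Monkey striatal tissue; each compound tested 2–5 times. Competition binding used a fixed radioligand concentration against a range of test-drug concentrations.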

[1] = biological target: Sodium-dependent dopamine transporter (Homo sapiens) (UniProt Q01959); experiment: Displacement of [3H]WIN 35,428 from human dopamine active transporter
How it was run: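 A fixed radioligand concentration was run against a range of test-drug concentrations, and IC50 was read. Racemic compounds. Values are means of two or more independent experiments, each in triplicate.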

Homo sapiens = organism: Homo sapiens; experiment: Selectivity ratio of IC50 for human DAT to IC50 for human SERT

Sodium-dependent dopamine transporter (Homo sapiens), sequence (Q01959 whole entry): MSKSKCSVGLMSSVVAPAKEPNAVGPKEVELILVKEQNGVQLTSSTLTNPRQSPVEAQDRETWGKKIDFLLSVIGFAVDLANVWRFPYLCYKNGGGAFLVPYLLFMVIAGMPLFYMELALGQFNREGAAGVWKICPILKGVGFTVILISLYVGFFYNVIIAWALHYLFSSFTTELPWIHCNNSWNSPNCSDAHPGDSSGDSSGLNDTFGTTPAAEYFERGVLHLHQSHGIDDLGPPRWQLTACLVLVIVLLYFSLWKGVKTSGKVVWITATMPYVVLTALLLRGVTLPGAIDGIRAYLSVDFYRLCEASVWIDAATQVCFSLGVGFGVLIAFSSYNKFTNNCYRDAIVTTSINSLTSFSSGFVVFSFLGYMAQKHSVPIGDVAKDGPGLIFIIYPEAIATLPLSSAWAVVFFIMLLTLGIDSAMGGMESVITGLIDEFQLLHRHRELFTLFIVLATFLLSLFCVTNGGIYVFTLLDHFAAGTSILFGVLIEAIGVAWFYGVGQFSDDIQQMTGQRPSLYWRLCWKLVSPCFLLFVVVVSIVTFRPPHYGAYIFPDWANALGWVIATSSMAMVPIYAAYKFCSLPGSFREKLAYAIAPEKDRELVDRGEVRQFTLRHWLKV

SMILES | Activity (Macaca mulatta) [nM] | inhibition [1] | Ratio IC50 (Homo sapiens)
COC(=O)[C@H]1[C@@H](c2ccc(F)cc2)C[C@@H]2CC[C@H]1N2C | 12.9 |  | 
COC(=O)[C@@H]1C2CCC(C[C@@H]1c1cc3ccccc3[nH]1)O2 (mixture of isomers) |  | Dose-dependent effect | 0.2
COC(=O)[C@@H]1C2CCC(C[C@@H]1c1ccc(-c3cccn3C)cc1)O2 (mixture of isomers) |  | Dose-dependent effect | > 2
COC(=O)[C@@H]1C2CCC(C[C@@H]1c1ccc(-c3ccco3)cc1)O2 (mixture of isomers) |  | Dose-dependent effect | 2
COC(=O)[C@@H]1C2CCC(C[C@H]1c1cc3ccccc3s1)O2 (mixture of isomers) |  | Dose-dependent effect | 
COC(=O)[C@@H]1C2CCC(C[C@H]1c1ccc(-c3cccn3C)cc1)O2 (mixture of isomers) |  | Dose-dependent effect | > 2.5
COC(=O)[C@@H]1C2CCC(C[C@H]1c1ccc(-c3ccco3)cc1)O2 (mixture of isomers) |  | Dose-dependent effect | 4
COC(=O)[C@@H]1C2CCC(C[C@H]1c1ccc(-c3cccs3)cc1)O2 (mixture of isomers) |  | Dose-dependent effect | 10
COC(=O)[C@@H]1C2CCC(C[C@H]1c1ccc(-c3nccs3)cc1)O2 (mixture of isomers) |  | Dose-dependent effect | > 7
COC(=O)[C@@H]1C2CCC(C[C@H]1c1cccs1)O2 (mixture of isomers) |  | Dose-dependent effect | 1
COC(=O)[C@H]1C2CCC(C[C@@H]1c1cc3ccccc3[nH]1)O2 (mixture of isomers) |  | Dose-dependent effect | 0.4
COC(=O)[C@H]1C2CCC(C[C@@H]1c1cc3ccccc3s1)O2 (mixture of isomers) |  | Dose-dependent effect | 
COC(=O)[C@H]1C2CCC(C[C@@H]1c1cccs1)O2 (mixture of isomers) |  | Dose-dependent effect | 1
COC(=O)[C@H]1C2CCC(C[C@H]1c1cc3ccccc3[nH]1)O2 (mixture of isomers) |  | Dose-dependent effect | < 0.3
COC(=O)[C@H]1C2CCC(C[C@H]1c1cc3ccccc3o1)O2 (mixture of isomers) |  | Dose-dependent effect | < 0.04
COC(=O)[C@H]1C2CCC(C[C@H]1c1ccc(-c3ccccc3)o1)O2 (mixture of isomers) |  | Dose-dependent effect | < 2
COC(=O)[C@H]1C2CCC(C[C@H]1c1cccc(-c3nccs3)c1)O2 (mixture of isomers) |  | Dose-dependent effect | 1
COC(=O)C1=C(c2cc3ccccc3o2)CC2CCC1O2 (racemic) |  | Dose-dependent effect | < 0.1
COC(=O)C1=C(c2cc3ccccc3s2)CC2CCC1O2 (racemic) |  | Dose-dependent effect | < 0.004
COC(=O)C1=C(c2ccc(-c3ccccc3)n2C)CC2CCC1O2 (racemic) |  | Dose-dependent effect | 1
COC(=O)C1=C(c2ccc(-c3ccccc3)o2)C[C@@H]2CC[C@H]1O2 (racemic) |  | Dose-dependent effect | 1
COC(=O)C1=C(c2ccc(-c3ccccc3)s2)CC2CCC1O2 (racemic) |  | Dose-dependent effect | 1
COC(=O)C1=C(c2cccc(-c3cccn3C)c2)CC2CCC1O2 (racemic) |  | Dose-dependent effect | > 14
COC(=O)C1=C(c2ccco2)C[C@@H]2CC[C@H]1O2 (racemic) |  | Dose-dependent effect | 1
COC(=O)C1=C(c2cccs2)C[C@@H]2CC[C@H]1O2 (racemic) |  | Dose-dependent effect | 1
O=C1C2=C(CC3CCC2O3)c2cc3ccccc3n21 (racemic) |  | Dose-dependent effect | 1

Source: ChEMBL document CHEMBL2010703, “Synthesis and structure-activity relationship studies of 3-biaryl-8-oxabicyclo[3.2.1]octane-2-carboxylic acid methyl esters” (Bioorg Med Chem, 2012)
